Measurements published in ChEMBL document CHEMBL3407337, “Molecular design, synthesis and biological research of novel pyridyl acridones as potent DNA-binding and apoptosis-inducing agents” (Eur J Med Chem, 2015).
pIC50: −log10 of the molar value. Activity calls are given as the source filed them. The rule behind the calls is not given here.

Legend:
K562 [1] = experiment: Antiproliferative activity against human K562 cells after 48 hrs by MTT assay; type: functional, cell-based; settings: K562, 48 h
Summary of the method: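 K562 suspension cells in RPMI-1640 with 10% FBS, 37 °C, 5% CO2. Seeded at 1.5×10^4 cells/well, exposed 48 h to final 50, 25, 10, 1 and 0.1 μM. MTT (5 mg/mL) added for 4 h at 37 °C. IC50 from the dose series.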

Calf thymus DNA [2] = experiment: Binding affinity to calf thymus DNA assessed as increase in DNA viscosity at 6 to 36 uM by viscosity method; type: nucleic-acid assay; settings: Bos taurus
Summary of the method: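 ct DNA at 200 μM in Tris-HCl buffer, compound at 6–36 μM, viscometer held at 25.0 °C. Flow times read in triplicate and averaged. η = (t−t0)/t0; (η/η0)^1/3 plotted against the compound:DNA ratio.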

A-375 = experiment: Antiproliferative activity against human A375 cells after 48 hrs by MTT assay; type: functional, cell-based; settings: A-375, 48 h
Summary of the method: (§1)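 Adherent lines seeded at 6×10^3 cells/well and allowed 12 h attachment. Media: NCI-H520 and HeLa RPMI-1640; HepG2, MCF-7, CNE-2, A375, A172 and U118-MG DMEM; U251 MEM-EBSS; all with 10% FBS, 37 °C, 5% CO2. Dosed 48 h at final 50, 25, 10, 1 and 0.1 μM. MTT 4 h, formazan dissolved in DMSO, A490. IC50 from the dose series.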

K562 [3] = experiment: Induction of apoptosis in human K562 cells assessed as cleavage of caspase-9 at 1 uM after 36 hrs by Western blot analysis; type: functional, cell-based
Summary of the method: (§2)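 K562 cells in 6 cm dishes treated 36 h at various concentrations. Cells lysed on ice for 0.5 h and spun at 20,000 g. Protein measured by BCA. Lysates run on 12% SDS-PAGE and transferred to PVDF. Membranes blocked in 5% milk and probed overnight at 4 °C with primary antibody against cleaved caspase-9, -7, -3, cleaved PARP or Bcl-XL.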

NCI-H520 = experiment: Antiproliferative activity against human NCI-H520 cells after 48 hrs by MTT assay; type: functional, cell-based; settings: NCI-H520, 48 h; summary of the method: as §1
K562 [4] = experiment: Induction of apoptosis in human K562 cells assessed as early apoptotic cells at 2.5 uM after 48 hrs by annexin V/PI staining based flow cytometry (reference value: 3.89 %); type: functional
Calf thymus DNA [5] = experiment: Binding affinity to calf thymus DNA at 10 uM after 5 mins by UV-vis spectroscopy; type: nucleic-acid assay; settings: Bos taurus
Summary of the method: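 Compound in 5 mM Tris-HCl, 50 mM NaCl, pH 7.2, titrated with ct DNA at 0–30 μM (bp). Incubated 5 min before reading. Absorbance at 425 nm followed. Kb taken as slope/intercept of [DNA]/(εa−εf) versus [DNA]. ct DNA quantified with ε260 6600 M⁻¹cm⁻¹.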

HepG2 = experiment: Antiproliferative activity against human HepG2 cells after 48 hrs by MTT assay; type: functional, cell-based; settings: HepG2, 48 h; summary of the method: as §1
K562 [6] = experiment: Induction of apoptosis in human K562 cells assessed as cleavage of caspase-3 at 1 uM after 36 hrs by Western blot analysis; type: functional, cell-based; summary of the method: as §2
MCF7 = experiment: Antiproliferative activity against human MCF7 cells after 48 hrs by MTT assay; type: functional, cell-based; settings: MCF7, 48 h; summary of the method: as §1
Calf thymus DNA [7] = experiment: Binding affinity to calf thymus DNA at 10 uM after 5 mins by fluorescence emmission spectroscopic method; type: nucleic-acid assay; settings: Bos taurus
Summary of the method: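 Compound at final 10 μM in 5 mM Tris-HCl, 50 mM NaCl, pH 7.2. ct DNA added to final 0–100 μM. Incubated 5 min. Emission recorded with excitation 425 nm. F/F0 plotted against [DNA]/[compound].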

HeLa = experiment: Antiproliferative activity against human HeLa cells after 48 hrs by MTT assay; type: functional, cell-based; summary of the method: as §1
K562 [8] = experiment: Induction of apoptosis in human K562 cells assessed as late apoptotic cells at 1 uM after 48 hrs by annexin V/PI staining based flow cytometry (reference value: 0.26 %); type: functional
[9] = Antiproliferative activity against human A172 cells after 48 hrs by MTT assay; type: functional, cell-based; settings: A 172, 48 h; summary of the method: as §1
K562 [10] = experiment: Induction of apoptosis in human K562 cells assessed as late apoptotic cells at 0.5 uM after 48 hrs by annexin V/PI staining based flow cytometry (reference value: 0.26 %); type: functional
K562 [11] = experiment: Induction of apoptosis in human K562 cells after 48 hrs by annexin V/PI staining based flow cytometry; type: functional, cell-based
K562 [12] = experiment: Induction of apoptosis in human K562 cells assessed as cleavage of caspase-7 at 1 uM after 36 hrs by Western blot analysis; type: functional, cell-based; summary of the method: as §2
K562 [13] = experiment: Induction of apoptosis in human K562 cells assessed as late apoptotic cells at 0.25 uM after 48 hrs by annexin V/PI staining based flow cytometry (reference value: 0.26 %); type: functional
K562 [14] = experiment: Induction of apoptosis in human K562 cells assessed as reduction in Bcl-XL protein expression at 1 uM after 36 hrs by Western blot analysis; type: functional, cell-based; summary of the method: as §2
K562 [15] = experiment: Induction of apoptosis in human K562 cells assessed as loss of mitochondrial membrane potential at 1 uM after 24 hrs by JC-1 staining based fluorescence microscopy; type: functional, cell-based
Summary of the method: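 K562 cells exposed to 1 μM for 24 h. Stained with a JC-1 kit and viewed by fluorescence microscopy (red aggregates versus green monomers). Untreated cells served as blank; CCCP at 10 μM as positive control.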

K562 [16] = experiment: Induction of apoptosis in human K562 cells assessed as late apoptotic cells at 0.05 uM after 48 hrs by annexin V/PI staining based flow cytometry (reference value: 0.26 %); type: functional
[17] = Antiproliferative activity against human U118MG cells after 48 hrs by MTT assay; type: functional, cell-based; settings: U-118-MG; summary of the method: as §1
U-251 = experiment: Antiproliferative activity against human U251 cells after 48 hrs by MTT assay; type: functional, cell-based; settings: U-251, 48 h; summary of the method: as §1
K562 [18] = experiment: Induction of apoptosis in human K562 cells assessed as cleavage of PARP at 1 uM after 36 hrs by Western blot analysis; type: functional, cell-based; summary of the method: as §2
K562 [19] = experiment: Induction of apoptosis in human K562 cells assessed as late apoptotic cells at 2.5 uM after 48 hrs by annexin V/PI staining based flow cytometry (reference value: 0.26 %); type: functional

## Cc1cccc2c(=O)c3c(NCc4ccncc4)ccc(C(=O)NCCN(C)C)c3[nH]c12
K562 [1]
  pIC50: 6.34
Calf thymus DNA [2]
  Activity: Active
A-375
  pIC50: 6.80
K562 [3]
  Activity: Active
NCI-H520
  pIC50: 5.99
K562 [4]
  Activity: 54.93%
Calf thymus DNA [5]
  Kb: 5.1 ×10⁴ /M
HepG2
  pIC50: 6.49
K562 [6]
  Activity: Active
MCF7
  pIC50: 5.59
Calf thymus DNA [7]
  Activity: Active
HeLa
  pIC50: 5.42
K562 [8]
  Activity: 7.54%
[9]
  pIC50: 5.66
K562 [10]
  Activity: 2.13%
K562 [11]
  Activity: Dose-dependent effect
K562 [12]
  Activity: Active
K562 [13]
  Activity: 1.08%
K562 [14]
  Activity: Active
K562 [15]
  Activity: Active
K562 [16]
  Activity: 0.49%
[17]
  pIC50: 5.97
U-251
  pIC50: 6.10
K562 [18]
  Activity: Active
K562 [19]
  Activity: 20.24%
